Converted amounts (≈) assume the structure as drawn. Values belong to the compound of their own block, whether it stands above or below them.
Tests used:
Format in all cases: functional
Escherichia coli [1] = experiment: Antibacterial activity against extended-spectrum beta-lactamase producing Escherichia coli isolate 208687 after 18 hrs in presence of BPL by CLSI broth microdilution method; conditions: isolate 208687, 18 h
Outline: (§1)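 CLSI broth microdilution against clinical isolates (ESBL E. coli, KPC-2 MDR K. pneumoniae, IMP-4 MDR P. aeruginosa; five per species). Iron limitation: Mueller-Hinton broth supplemented with 16 mg/liter 2,2'-bipyridyl to complex iron and induce iron uptake systems. Read-out: MIC.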

Escherichia coli [2] = experiment: Antibacterial activity against extended-spectrum beta-lactamase producing Escherichia coli isolate 208687 after 18 hrs by CLSI broth microdilution method; conditions: isolate 208687, 18 h
Escherichia coli [3] = experiment: Antibacterial activity against Escherichia coli isolate 210737 after 18 hrs by CLSI broth microdilution method; conditions: isolate 210737, 18 h
Klebsiella pneumoniae [4] = experiment: Antibacterial activity against KPC-2 producing Klebsiella pneumoniae isolate 209735 after 18 hrs in presence of BPL by CLSI broth microdilution method; conditions: isolate 209735, 18 h; outline: as §1
Pseudomonas aeruginosa [5] = experiment: Antibacterial activity against IMP-4 producing Pseudomonas aeruginosa isolate 208247 after 18 hrs in presence of BPL by CLSI broth microdilution method; conditions: isolate 208247, 18 h; outline: as §1
Pseudomonas aeruginosa [6] = experiment: Antibacterial activity against IMP-4 producing Pseudomonas aeruginosa isolate 212886 after 18 hrs by CLSI broth microdilution method; conditions: isolate 212886, 18 h
Klebsiella pneumoniae [7] = experiment: Antibacterial activity against KPC-2 producing Klebsiella pneumoniae isolate 212229 after 18 hrs in presence of BPL by CLSI broth microdilution method; conditions: isolate 212229, 18 h; outline: as §1
Escherichia coli [8] = experiment: Antibacterial activity against extended-spectrum beta-lactamase producing Escherichia coli isolate 212648 after 18 hrs by CLSI broth microdilution method; conditions: isolate 212648, 18 h
Klebsiella pneumoniae [9] = experiment: Selectivity index, ratio of MIC for against KPC-2 producing Klebsiella pneumoniae isolate 212423 to MIC for against KPC-2 producing Klebsiella pneumoniae isolate 212423 in presence of BPL
Klebsiella pneumoniae [10] = experiment: Antibacterial activity against KPC-2 producing Klebsiella pneumoniae isolate 212229 after 18 hrs by CLSI broth microdilution method; conditions: isolate 212229, 18 h
Pseudomonas aeruginosa [11] = experiment: Antibacterial activity against IMP-4 producing Pseudomonas aeruginosa isolate 207272 after 18 hrs in presence of BPL by CLSI broth microdilution method; conditions: isolate 207272, 18 h; outline: as §1
Klebsiella pneumoniae [12] = experiment: Selectivity index, ratio of MIC for against KPC-2 producing Klebsiella pneumoniae isolate 209632 to MIC for against KPC-2 producing Klebsiella pneumoniae isolate 209632 in presence of BPL
Pseudomonas aeruginosa [13] = experiment: Antibacterial activity against IMP-4 producing Pseudomonas aeruginosa isolate 207272 after 18 hrs by CLSI broth microdilution method; conditions: isolate 207272, 18 h
Klebsiella pneumoniae [14] = experiment: Antibacterial activity against KPC-2 producing Klebsiella pneumoniae isolate 209735 after 18 hrs by CLSI broth microdilution method; conditions: isolate 209735, 18 h
Pseudomonas aeruginosa [15] = experiment: Antibacterial activity against IMP-4 producing Pseudomonas aeruginosa isolate 209471 after 18 hrs by CLSI broth microdilution method; conditions: isolate 209471, 18 h
Escherichia coli [16] = experiment: Antibacterial activity against extended-spectrum beta-lactamase producing Escherichia coli isolate 106342 after 18 hrs by CLSI broth microdilution method; conditions: isolate 106342, 18 h
Klebsiella pneumoniae [17] = experiment: Antibacterial activity against KPC-2 producing Klebsiella pneumoniae isolate 212423 after 18 hrs in presence of BPL by CLSI broth microdilution method; conditions: isolate 212423, 18 h; outline: as §1
Klebsiella pneumoniae [18] = experiment: Antibacterial activity against KPC-2 producing Klebsiella pneumoniae isolate 209632 after 18 hrs in presence of BPL by CLSI broth microdilution method; conditions: isolate 209632, 18 h; outline: as §1
Escherichia coli [19] = experiment: Antibacterial activity against extended-spectrum beta-lactamase producing Escherichia coli isolate 106342 after 18 hrs in presence of BPL by CLSI broth microdilution method; conditions: isolate 106342, 18 h; outline: as §1
Escherichia coli [20] = experiment: Antibacterial activity against extended-spectrum beta-lactamase producing Escherichia coli isolate 209285 after 18 hrs in presence of BPL by CLSI broth microdilution method; conditions: isolate 209285, 18 h; outline: as §1
Escherichia coli [21] = experiment: Antibacterial activity against extended-spectrum beta-lactamase producing Escherichia coli isolate 212648 after 18 hrs in presence of BPL by CLSI broth microdilution method; conditions: isolate 212648, 18 h; outline: as §1
Klebsiella pneumoniae [22] = experiment: Antibacterial activity against KPC-2 producing Klebsiella pneumoniae isolate 212232 after 18 hrs by CLSI broth microdilution method; conditions: isolate 212232, 18 h
Klebsiella pneumoniae [23] = experiment: Selectivity index, ratio of MIC for against KPC-2 producing Klebsiella pneumoniae isolate 212229 to MIC for against KPC-2 producing Klebsiella pneumoniae isolate 212229 in presence of BPL
Escherichia coli [24] = experiment: Antibacterial activity against Escherichia coli isolate 210737 after 18 hrs in presence of BPL by CLSI broth microdilution method; conditions: isolate 210737, 18 h; outline: as §1
Klebsiella pneumoniae [25] = experiment: Antibacterial activity against KPC-2 producing Klebsiella pneumoniae isolate 212423 after 18 hrs by CLSI broth microdilution method; conditions: isolate 212423, 18 h
Klebsiella pneumoniae [26] = experiment: Antibacterial activity against KPC-2 producing Klebsiella pneumoniae isolate 209632 after 18 hrs by CLSI broth microdilution method; conditions: isolate 209632, 18 h
Pseudomonas aeruginosa [27] = experiment: Antibacterial activity against IMP-4 producing Pseudomonas aeruginosa isolate 209471 after 18 hrs in presence of BPL by CLSI broth microdilution method; conditions: isolate 209471, 18 h; outline: as §1
Pseudomonas aeruginosa [28] = experiment: Antibacterial activity against IMP-4 producing Pseudomonas aeruginosa isolate 209321 after 18 hrs by CLSI broth microdilution method; conditions: isolate 209321, 18 h
Pseudomonas aeruginosa [29] = experiment: Antibacterial activity against IMP-4 producing Pseudomonas aeruginosa isolate 208247 after 18 hrs by CLSI broth microdilution method; conditions: isolate 208247, 18 h
Klebsiella pneumoniae [30] = experiment: Selectivity index, ratio of MIC for against KPC-2 producing Klebsiella pneumoniae isolate 212232 to MIC for against KPC-2 producing Klebsiella pneumoniae isolate 212232 in presence of BPL
Klebsiella pneumoniae [31] = experiment: Selectivity index, ratio of MIC for against KPC-2 producing Klebsiella pneumoniae isolate 209735 to MIC for against KPC-2 producing Klebsiella pneumoniae isolate 209735 in presence of BPL
Pseudomonas aeruginosa [32] = experiment: Antibacterial activity against IMP-4 producing Pseudomonas aeruginosa isolate 212886 after 18 hrs in presence of BPL by CLSI broth microdilution method; conditions: isolate 212886, 18 h; outline: as §1
Escherichia coli [33] = experiment: Antibacterial activity against extended-spectrum beta-lactamase producing Escherichia coli isolate 209285 after 18 hrs by CLSI broth microdilution method; conditions: isolate 209285, 18 h
Pseudomonas aeruginosa [34] = experiment: Antibacterial activity against IMP-4 producing Pseudomonas aeruginosa isolate 209321 after 18 hrs in presence of BPL by CLSI broth microdilution method; conditions: isolate 209321, 18 h; outline: as §1
Klebsiella pneumoniae [35] = experiment: Antibacterial activity against KPC-2 producing Klebsiella pneumoniae isolate 212232 after 18 hrs in presence of BPL by CLSI broth microdilution method; conditions: isolate 212232, 18 h; outline: as §1
Escherichia coli [36] = experiment: Selectivity index, ratio of MIC for against extended-spectrum beta-lactamase producing Escherichia coli isolate 209285 to MIC for extended-spectrum beta-lactamase producing Escherichia coli isolate 209285 in presence of BPL
Escherichia coli [37] = experiment: Selectivity index, ratio of MIC for against extended-spectrum beta-lactamase producing Escherichia coli isolate 208687 to MIC for extended-spectrum beta-lactamase producing Escherichia coli isolate 208687 in presence of BPL
Escherichia coli [38] = experiment: Selectivity index, ratio of MIC for against extended-spectrum beta-lactamase producing Escherichia coli isolate 106342 to MIC for extended-spectrum beta-lactamase producing Escherichia coli isolate 106342 in presence of BPL
Pseudomonas aeruginosa [39] = experiment: Selectivity index, ratio of MIC for against IMP-4 producing Pseudomonas aeruginosa isolate 207272 to MIC for against IMP-4 producing Pseudomonas aeruginosa isolate 207272 in presence of BPL
Pseudomonas aeruginosa [40] = experiment: Selectivity index, ratio of MIC for against IMP-4 producing Pseudomonas aeruginosa isolate 209471 to MIC for against IMP-4 producing Pseudomonas aeruginosa isolate 209471 in presence of BPL
Escherichia coli [41] = experiment: Selectivity index, ratio of MIC for against Escherichia coli isolate 210737 to MIC for Escherichia coli isolate 210737 in presence of BPL
Pseudomonas aeruginosa [42] = experiment: Selectivity index, ratio of MIC for against IMP-4 producing Pseudomonas aeruginosa isolate 208247 to MIC for against IMP-4 producing Pseudomonas aeruginosa isolate 208247 in presence of BPL
Escherichia coli [43] = experiment: Selectivity index, ratio of MIC for against extended-spectrum beta-lactamase producing Escherichia coli isolate 212648 to MIC for extended-spectrum beta-lactamase producing Escherichia coli isolate 212648 in presence of BPL

- MIC (Escherichia coli [1]): > 64 µg/mL
- MIC (Escherichia coli [2]): > 64 µg/mL
- MIC (Escherichia coli [3]): > 64 µg/mL
- MIC (Klebsiella pneumoniae [4]): > 64 µg/mL
- MIC (Pseudomonas aeruginosa [5]): 64 µg/mL
- MIC (Pseudomonas aeruginosa [6]): > 64 µg/mL
- MIC (Klebsiella pneumoniae [7]): > 64 µg/mL
- MIC (Escherichia coli [8]): > 64 µg/mL
- MIC (Klebsiella pneumoniae [10]): > 64 µg/mL
- MIC (Pseudomonas aeruginosa [11]): > 64 µg/mL
- MIC (Pseudomonas aeruginosa [13]): > 64 µg/mL
- MIC (Klebsiella pneumoniae [14]): > 64 µg/mL
- MIC (Pseudomonas aeruginosa [15]): > 64 µg/mL
- MIC (Escherichia coli [16]): > 64 µg/mL
- MIC (Klebsiella pneumoniae [17]): > 64 µg/mL
- MIC (Klebsiella pneumoniae [18]): > 64 µg/mL
- MIC (Escherichia coli [19]): > 64 µg/mL
- MIC (Escherichia coli [20]): > 64 µg/mL
- MIC (Escherichia coli [21]): > 64 µg/mL
- MIC (Klebsiella pneumoniae [22]): 32 µg/mL (≈ 55.1 µM)
- MIC (Escherichia coli [24]): > 64 µg/mL
- MIC (Klebsiella pneumoniae [25]): > 64 µg/mL
- MIC (Klebsiella pneumoniae [26]): > 64 µg/mL
- MIC (Pseudomonas aeruginosa [27]): > 64 µg/mL
- MIC (Pseudomonas aeruginosa [28]): > 64 µg/mL
- MIC (Pseudomonas aeruginosa [29]): > 64 µg/mL
- MIC (Pseudomonas aeruginosa [32]): > 64 µg/mL
- MIC (Escherichia coli [33]): > 64 µg/mL
- MIC (Pseudomonas aeruginosa [34]): > 64 µg/mL
- MIC (Klebsiella pneumoniae [35]): 4 µg/mL
SMILES: CC(C)C(O/N=C(\C(=O)NC1C(=O)N(S(=O)(=O)O)C1(CF)CF)c1csc(N)n1)c1cc(=O)c(O)cn1O (stereo not drawn)
- Selectivity Index (Klebsiella pneumoniae [9]): 8
- Selectivity Index (Klebsiella pneumoniae [12]): 8
- Selectivity Index (Klebsiella pneumoniae [23]): 8
- Selectivity Index (Klebsiella pneumoniae [30]): 8
- Selectivity Index (Klebsiella pneumoniae [31]): 8

- MIC (Escherichia coli [1]): 1 µg/mL
- MIC (Escherichia coli [2]): 4 µg/mL (≈ 5.88 µM)
- MIC (Escherichia coli [3]): 1 µg/mL (≈ 1.47 µM)
- MIC (Klebsiella pneumoniae [4]): 2 µg/mL
- MIC (Pseudomonas aeruginosa [5]): 64 µg/mL
- MIC (Pseudomonas aeruginosa [6]): > 64 µg/mL
- MIC (Klebsiella pneumoniae [7]): 1 µg/mL
- MIC (Escherichia coli [8]): 2 µg/mL (≈ 2.94 µM)
- MIC (Klebsiella pneumoniae [10]): 2 µg/mL (≈ 2.94 µM)
- MIC (Pseudomonas aeruginosa [11]): 64 µg/mL
- MIC (Pseudomonas aeruginosa [13]): 64 µg/mL (≈ 94.2 µM)
- MIC (Klebsiella pneumoniae [14]): 4 µg/mL (≈ 5.88 µM)
- MIC (Pseudomonas aeruginosa [15]): 64 µg/mL (≈ 94.2 µM)
- MIC (Escherichia coli [16]): 2 µg/mL (≈ 2.94 µM)
- MIC (Klebsiella pneumoniae [17]): 2 µg/mL
- MIC (Klebsiella pneumoniae [18]): 2 µg/mL
- MIC (Escherichia coli [19]): 1 µg/mL
- MIC (Escherichia coli [20]): 2 µg/mL
- MIC (Escherichia coli [21]): 1 µg/mL
- MIC (Klebsiella pneumoniae [22]): 4 µg/mL (≈ 5.88 µM)
- MIC (Escherichia coli [24]): 0.5 µg/mL
- MIC (Klebsiella pneumoniae [25]): 4 µg/mL (≈ 5.88 µM)
- MIC (Klebsiella pneumoniae [26]): 2 µg/mL (≈ 2.94 µM)
- MIC (Pseudomonas aeruginosa [27]): 64 µg/mL
- MIC (Pseudomonas aeruginosa [28]): > 64 µg/mL
- MIC (Pseudomonas aeruginosa [29]): 64 µg/mL (≈ 94.2 µM)
- MIC (Pseudomonas aeruginosa [32]): > 64 µg/mL
- MIC (Escherichia coli [33]): 4 µg/mL (≈ 5.88 µM)
- MIC (Pseudomonas aeruginosa [34]): > 64 µg/mL
- MIC (Klebsiella pneumoniae [35]): 0.5 µg/mL
SMILES: CC(C)C(O/N=C(\C(=O)N[C@@H]1C(=O)N(S(=O)(=O)O)[C@@H]1CSc1nc2ccccc2o1)c1csc(N)n1)c1cc(=O)c(O)cn1O (stereo partly drawn)
- Selectivity Index (Escherichia coli [36]): 2
- Selectivity Index (Escherichia coli [37]): 4
- Selectivity Index (Escherichia coli [38]): 2
- Selectivity Index (Pseudomonas aeruginosa [39]): 1
- Selectivity Index (Klebsiella pneumoniae [9]): 2
- Selectivity Index (Klebsiella pneumoniae [12]): 1
- Selectivity Index (Pseudomonas aeruginosa [40]): 1
- Selectivity Index (Escherichia coli [41]): 2
- Selectivity Index (Klebsiella pneumoniae [23]): 2
- Selectivity Index (Pseudomonas aeruginosa [42]): 1
- Selectivity Index (Klebsiella pneumoniae [30]): 8
- Selectivity Index (Klebsiella pneumoniae [31]): 2
- Selectivity Index (Escherichia coli [43]): 2

Reference: ChEMBL document CHEMBL4152188, “Design, synthesis and biological evaluation of C(4) substituted monobactams as antibacterial agents against multidrug-resistant Gram-negative bacteria” (Eur J Med Chem, 2018)
